Experimental data published in ChEMBL document CHEMBL1687930 (J Med Chem, 2011).

What was measured:
[1] = Growth inhibition of dog MDCK2 cells; type: functional; conditions: Canis lupus familiaris, MDCK-II
Summary of the method: (§1)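 Parental lines (MDCKII, LLC-PK1) and matched Pgp-overexpressing lines (MDCKII-MDR1, about 500-fold Pgp; L-MDR1, about 25000-fold Pgp) were tested with and without the Pgp inhibitor LY335979. Each experiment was run at least in triplicate, with 8 wells per concentration. GI50 came from a nonlinear four-parameter sigmoidal concentration-response fit.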

[2] = Growth inhibition of dog MDCK2-MDR1 cells overexpressing human P-glycoprotein; type: functional; conditions: Canis lupus familiaris, MDCK-II; summary of the method: as §1
[3] = Growth inhibition of dog MDCK2 cells in presence of P-glycoprotein inhibitor LY335979; type: functional; conditions: Canis lupus familiaris, MDCK-II; summary of the method: as §1
[4] = Growth inhibition of dog MDCK2-MDR1 cells overexpressing human P-glycoprotein in presence of P-glycoprotein inhibitor LY335979; type: functional; conditions: Canis lupus familiaris, MDCK-II; summary of the method: as §1
[5] = system: MDCK-II; experiment: Ratio of GI50 for dog MDCK2-MDR1 cells overexpressing human P-glycoprotein to GI50 for dog MDCK2 cells; type: functional, Canis lupus familiaris
[6] = system: LLC-PK1; experiment: Growth inhibition of pig LLC-PK1 cells; type: functional; conditions: Sus scrofa; summary of the method: as §1
[7] = Growth inhibition of pig L-MDR1 cells overexpressing human P-glycoprotein; type: functional; conditions: Sus scrofa; summary of the method: as §1
[8] = system: LLC-PK1; experiment: Growth inhibition of pig LLC-PK1 cells in presence of P-glycoprotein inhibitor LY335979; type: functional; conditions: Sus scrofa; summary of the method: as §1
[9] = Growth inhibition of pig L-MDR1 cells overexpressing human P-glycoprotein in presence of P-glycoprotein inhibitor LY335979; type: functional; conditions: Sus scrofa; summary of the method: as §1
[10] = system: LLC-PK1; experiment: Ratio of GI50 for pig L-MDR1 cells overexpressing human P-glycoprotein to GI50 for pig LLC-PK1 cells; type: functional, Sus scrofa
Summary of the method: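 MDR ratio is the GI50 in L-MDR1 cells (Pgp-overexpressing) divided by the GI50 in parental LLC-PK1 cells. Each GI50 came from growth inhibition run at least in triplicate, with 8 wells per concentration, fitted by a four-parameter sigmoidal model.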

[11] = Upregulation of P-glycoprotein mRNA expression in dog MDCK2 cells; type: functional, cell-based; conditions: Canis lupus familiaris; MDCK-II
[12] = system: LLC-PK1; experiment: Upregulation of P-glycoprotein mRNA expression in pig LLC-PK1 cells; type: functional, Sus scrofa
[13] = biological target: T1, Kinesin-like protein KIF11 (Homo sapiens, UniProt P52732); experiment: Inhibition of untagged human Eg5 basal ATPase activity; conditions: read-out: Ki(app)
T1 sequence (P52732 whole entry): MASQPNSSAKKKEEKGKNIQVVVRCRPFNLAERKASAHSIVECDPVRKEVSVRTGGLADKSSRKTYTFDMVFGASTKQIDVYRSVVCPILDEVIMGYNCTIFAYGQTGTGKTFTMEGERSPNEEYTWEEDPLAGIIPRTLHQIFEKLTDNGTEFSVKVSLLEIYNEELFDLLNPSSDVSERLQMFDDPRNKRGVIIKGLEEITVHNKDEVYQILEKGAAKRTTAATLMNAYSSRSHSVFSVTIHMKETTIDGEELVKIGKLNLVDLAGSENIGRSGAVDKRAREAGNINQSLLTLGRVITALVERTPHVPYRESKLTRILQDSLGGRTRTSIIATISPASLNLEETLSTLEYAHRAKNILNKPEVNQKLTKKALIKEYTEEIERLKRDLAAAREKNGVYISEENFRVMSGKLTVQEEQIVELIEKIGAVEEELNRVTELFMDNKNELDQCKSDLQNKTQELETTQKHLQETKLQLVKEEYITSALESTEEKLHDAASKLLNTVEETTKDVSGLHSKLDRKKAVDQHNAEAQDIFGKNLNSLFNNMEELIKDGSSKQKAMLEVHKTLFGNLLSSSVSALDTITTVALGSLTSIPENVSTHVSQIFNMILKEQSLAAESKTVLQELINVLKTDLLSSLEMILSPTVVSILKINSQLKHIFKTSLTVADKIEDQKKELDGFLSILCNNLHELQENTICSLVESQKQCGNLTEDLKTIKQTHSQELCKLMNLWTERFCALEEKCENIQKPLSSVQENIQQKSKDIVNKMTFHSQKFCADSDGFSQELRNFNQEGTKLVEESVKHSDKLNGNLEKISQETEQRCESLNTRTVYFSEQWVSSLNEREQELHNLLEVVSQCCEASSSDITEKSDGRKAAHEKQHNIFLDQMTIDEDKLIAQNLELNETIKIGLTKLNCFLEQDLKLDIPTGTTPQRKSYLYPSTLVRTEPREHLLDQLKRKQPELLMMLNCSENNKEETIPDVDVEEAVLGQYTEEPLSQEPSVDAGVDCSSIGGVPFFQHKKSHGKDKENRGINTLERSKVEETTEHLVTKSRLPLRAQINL

[14] = biological target: T1, Kinesin-like protein KIF11; experiment: Inhibition of untagged human Eg5 microtubule-stimulated ATPase activity
[15] = system: P388; experiment: Ratio of inhibition of growth in P-glycoprotein overexpressing mouse P388 cells to inhibition of growth in mouse P388; type: functional
[16] = system: P388; experiment: Upregulation of P-glycoprotein mRNA expression in mouse P388 cells; type: functional
[17] = Ratio of inhibition of growth in P-glycoprotein overexpressing human A2780-AD10 cells to inhibition of growth in human A2780; type: functional, A2780 ADR
[18] = system: KB 3-1; experiment: Ratio of inhibition of growth in P-glycoprotein overexpressing […] inhibition of growth in human KB-3-1 cells; type: functional

NCCSC(c1ccccc1)(c1ccccc1)c1ccccc1
GI50 [1]: 0.74 µM
GI50 [2]: 0.57 µM
GI50 [3]: 0.85 µM
GI50 [4]: 0.61 µM
RatioGI50 [5]: 0.8
GI50 [6]: 3.29 µM
GI50 [7]: 4.83 µM
GI50 [8]: 3.88 µM
GI50 [9]: 4.81 µM
RatioGI50 [10]: 1.5
fold change (FC) [11]: 500
fold change (FC) [12]: 25000
Ki [13]: 0.156 µM
IC50 [14]: 0.396 µM

CCOC(=O)C1=C(C)NC(=S)N[C@H]1c1cccc(O)c1 [S-MENASTROL]
Ratio [10]: 1
Ratio [15]: 1
fold change (FC) [12]: 25000
fold change (FC) [16]: 20000

CCCCN1C(=O)[C@@H]2Cc3c([nH]c4ccccc34)[C@@H](c3cccc(O)c3)N2C1=O
Ratio [17]: 2.4

CN1CC[C@H](N(C)C(=O)N2CC(c3cc(F)ccc3F)=C[C@@]2(CO)c2ccccc2)[C@H](F)C1
Ratio [18]: 4.5
